# Assay results as given in ChEMBL document CHEMBL2396559, “Synthesis and preliminary biological evaluation of a compound library of triazolylcyclitols” (2013).
# Activity calls are given as the source filed them. No cut-off for these calls is given here.
# Tests used:
# [1] = Immunosuppressive activity against C57Bl/6 mouse splenic lymphocytes assessed as concanavalin A-induced cell proliferation at > 0.002 nM incubated for 1 hr prior to concanavalin A challenge measured after 48 hrs by resazurin reduction assay relative to control; assay type: functional, Splenic lymphocyte; set-up: scale not given: the % may be the effect or the level left
# Outline: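 Splenocytes from male C57Bl/6 mice were plated at 1×10^6 cells/mL, 37 °C, 5% CO2. Compounds at 0.002–200 nM were added for 1 h, then cells were incubated with or without concanavalin A (0.5 µg/mL) for 48 h. Resazurin 0.01% was added for 24 h, then OD read at 570 and 600 nm and proliferation taken as the difference. Compared with ConA plus vehicle. Three animals in triplicate.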
# [2] = tested on: Candida parapsilosis; experiment: Antifungal activity against Candida parapsilosis ATCC 22919 assessed as growth inhibition at 10 mg/mL by bioautographic agar overlay method; assay type: functional, organism-based
# Outline: (§1)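 Samples at 10 mg/mL spotted on silica gel TLC plates, overlaid with a thin Sabouraud agar film inoculated 50:1 with fresh-culture suspension at 10^6 cells or spores/mL. Incubation time and conditions were set per fungus. Growth-free zones around spots scored qualitatively. Same plate carried DMSO 1% negative control plus amphotericin B and ketoconazol controls.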
# [3] = tested on: Trichophyton rubrum; experiment: Antifungal activity against Trichophyton rubrum ATCC 28188 assessed as growth inhibition at 10 mg/mL by bioautographic agar overlay method; assay type: functional, organism-based; outline: as §1
# [4] = tested on: Cryptococcus neoformans; experiment: Antifungal activity against Cryptococcus neoformans ATCC 14116 assessed as growth inhibition at 10 mg/mL by bioautographic agar overlay method; assay type: functional, organism-based; outline: as §1
# [5] = tested on: Splenic lymphocyte; experiment: Immunosuppressive activity against C57Bl/6 mouse splenic lymphocytes assessed as cell viability at 200 nM after 72 hrs by MTT assay; assay type: functional
# Outline: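 Spleens from male 18-week-old C57Bl/6 mice were teased through a strainer, washed in RPMI and resuspended in RPMI with 10% FBS. Cells were counted by trypan blue and cultured in triplicate at 37 °C for 72 h with vehicle (medium, 0.1% DMSO), 10% DMSO or compound at 200 nM. MTT was added for 2 h, formazan dissolved in DMSO and read at 570 nm. Viability taken as % of vehicle after blank subtraction. Three animals.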
# [6] = tested on: Trichophyton mentagrophytes; experiment: Antifungal activity against Trichophyton mentagrophytes ATCC 9533 assessed as growth inhibition at 10 mg/mL by bioautographic agar overlay method; assay type: functional, organism-based; outline: as §1
# [7] = tested on: Candida albicans; experiment: Antifungal activity against Candida albicans ATCC 90022 assessed as growth inhibition at 10 mg/mL by bioautographic agar overlay method; assay type: functional, organism-based; outline: as §1
# [8] = tested on: Nakaseomyces glabratus; experiment: Antifungal activity against Candida glabrata ATCC 15126 assessed as growth inhibition at 10 mg/mL by bioautographic agar overlay method; assay type: functional, organism-based; outline: as §1
# [9] = tested on: Nannizzia gypsea; experiment: Antifungal activity against Microsporum gypseum ATCC 24102 assessed as growth inhibition at 10 mg/mL by bioautographic agar overlay method; assay type: functional, organism-based; outline: as §1
Structure (SMILES),Activity [1],growth inhibition (GI) [2],growth inhibition (GI) [3],growth inhibition (GI) [4],Activity [5],growth inhibition (GI) [6],growth inhibition (GI) [7],growth inhibition (GI) [8],growth inhibition (GI) [9]
C#Cc1ccc(-c2cn([C@H]3C=C(Br)[C@@H](O)[C@@H](O)[C@@H]3O)nn2)cc1,<=30%,inactive,inactive,inactive,inactive,inactive,inactive,inactive,inactive
O[C@H]1[C@H](O)[C@@H](n2cc(-c3cccc(-c4cn([C@H]5C=C(Br)[C@@H](O)[C@@H](O)[C@@H]5O)nn4)c3)nn2)C=C(Br)[C@H]1O,<=30%,inactive,inactive,inactive,inactive,inactive,inactive,inactive,inactive
O[C@H]1[C@H](O)[C@H](n2cc(-c3ccc(-c4cn([C@@H]5C=C(Br)[C@@H](O)[C@@H](O)[C@@H]5O)nn4)cc3)nn2)C=C(Br)[C@H]1O,<=30%,Active,inactive,inactive,inactive,inactive,inactive,inactive,inactive
O[C@H]1[C@H](O)[C@H](n2cc(-c3ccc(-c4cn([C@H]5C=C(Br)[C@@H](O)[C@@H](O)[C@@H]5O)nn4)cc3)nn2)C=C(Br)[C@H]1O (mixture of isomers),<=30%,inactive,inactive,inactive,inactive,inactive,inactive,inactive,inactive
C#Cc1ccc(-c2cn([C@@H]3C=C(Br)[C@@H](O)[C@@H](O)[C@@H]3O)nn2)cc1,<=30%,Active,inactive,inactive,inactive,inactive,inactive,inactive,inactive
O[C@H]1[C@H](O)[C@@H](n2cc(-c3ccc(-c4cn([C@H]5C=C(Br)[C@@H](O)[C@@H](O)[C@@H]5O)nn4)cc3)nn2)C=C(Br)[C@H]1O,<=30%,inactive,Active,inactive,inactive,inactive,inactive,inactive,Active
C#Cc1cccc(-c2cn([C@H]3C=C(Br)[C@@H](O)[C@@H](O)[C@@H]3O)nn2)c1,<=30%,inactive,inactive,inactive,inactive,inactive,inactive,inactive,inactive
C#Cc1cccc(-c2cn([C@@H]3C=C(Br)[C@@H](O)[C@@H](O)[C@@H]3O)nn2)c1,<=30%,Active,inactive,inactive,inactive,inactive,inactive,inactive,inactive
O[C@H]1[C@H](O)[C@H](n2cc(-c3cccc(-c4cn([C@@H]5C=C(Br)[C@@H](O)[C@@H](O)[C@@H]5O)nn4)c3)nn2)C=C(Br)[C@H]1O,<=30%,inactive,inactive,inactive,inactive,inactive,inactive,inactive,inactive
O[C@H]1[C@H](O)[C@H](n2cc(-c3cccc(-c4cn([C@H]5C=C(Br)[C@@H](O)[C@@H](O)[C@@H]5O)nn4)c3)nn2)C=C(Br)[C@H]1O (mixture of isomers),<=30%,inactive,inactive,inactive,inactive,Active,inactive,Active,inactive
